In brackets after ≈: the same amount, converted by molar mass.
Experiments:
[1] = tested on: Schistosoma mansoni; test: Antischistosomal activity against Schistosoma mansoni assessed as mortality at 50 ug/ml after 24 hrs by microscopic analysis; type: functional
How it was run: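 Adult worms, 3 male plus 3 female per well, triplicate wells. Compounds in DMSO, 0.5% DMSO as negative control, praziquantel 0.1 µg/ml as positive control. Incubated 37 °C for 24 h, then scored under a dissecting microscope. Worms motionless for at least 1 min, coiled and darkened, counted dead. Activity given as % dead worms per well.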

[2] = tested on: Pseudomonas aeruginosa; test: Antibacterial activity against Pseudomonas aeruginosa at 200 ug/disc after 24 hrs by agar disc-diffusion method; type: functional; conditions: for zone of inhibition at 200 µg/disc: read-out: DIZ
How it was run: (§1)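 Disc diffusion on Müller-Hinton agar. 8 mm filter-paper discs carried test solution in DMSO at 200 µg/disc and were placed on agar pre-inoculated with each bacterium. Incubated at 37 °C; inhibition zone diameter measured after 24 h. DMSO solvent control.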

[3] = tested on: Candida albicans; test: Antifungal activity against Candida albicans at 200 ug/disc after 48 hrs by agar disc-diffusion method; type: functional; conditions: read-out: DIZ
How it was run: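 Disc diffusion for Candida albicans on Müller-Hinton agar. 8 mm discs loaded at 200 µg/disc from DMSO, with clotrimazole 200 µg/disc as reference. Plates held at 25 °C for 48 h, then growth-inhibition zone diameter measured in mm.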

[4] = tested on: Escherichia coli; test: Antibacterial activity against Escherichia coli at 200 ug/disc after 24 hrs by agar disc-diffusion method; type: functional; conditions: for zone of inhibition at 200 µg/disc: read-out: DIZ; how it was run: as §1
[5] = tested on: Bacillus subtilis; test: Antibacterial activity against Bacillus subtilis at 200 ug/disc after 24 hrs by agar disc-diffusion method; type: functional; conditions: for zone of inhibition at 200 µg/disc: read-out: DIZ; how it was run: as §1
[6] = tested on: Staphylococcus aureus; test: Antibacterial activity against Staphylococcus aureus at 200 ug/disc after 24 hrs by agar disc-diffusion method; type: functional; conditions: for zone of inhibition at 200 µg/disc: read-out: DIZ; how it was run: as §1
[7] = biological target: T1, Dihydrofolate reductase (Bos taurus, UniProt P00376); test: Inhibition of bovine liver DHFR measured every 1 min for 10 mins
T1 sequence (P00376 whole entry): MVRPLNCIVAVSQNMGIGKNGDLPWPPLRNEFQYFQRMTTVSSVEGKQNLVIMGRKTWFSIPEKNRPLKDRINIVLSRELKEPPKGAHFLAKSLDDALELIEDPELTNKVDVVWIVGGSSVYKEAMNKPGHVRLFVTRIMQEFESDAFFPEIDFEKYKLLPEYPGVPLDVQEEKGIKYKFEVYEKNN

[8] = tested on: A549; test: Cytotoxicity against human A549 cells after 48 hrs by MTT assay; type: functional; conditions: A549, 48 h, read-out: LC50 (the source's name)
How it was run: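 A549 cells grown in DMEM with 1% antibiotic-antimycotic and 1% L-glutamine at 37 °C, 5% CO2, seeded at 10 x 10^3 cells/well for 24 h. Exposed in serum-free medium to 0.78–100 µM for 48 h, then MTT added for 4 h and dissolved overnight in 10% SDS.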

[9] = tested on: HepG2; test: Cytotoxicity against human HepG2 cells after 48 hrs by MTT assay; type: functional; conditions: HepG2, 48 h, read-out: LC50 (the source's name)
How it was run: (§2)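 HCT116, HepG2 and MCF7 cells grown in RPMI 1640 with 1% antibiotic-antimycotic and 1% L-glutamine at 37 °C, 5% CO2, seeded at 10 x 10^3 cells/well for 24 h. Exposed in serum-free medium to 0.78–100 µM for 48 h, then MTT added for 4 h and dissolved overnight in 10% SDS.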

[10] = tested on: Bacillus subtilis; test: Antibacterial activity against Bacillus subtilis after 24 hrs by microdilution susceptibility method; type: functional
How it was run: (§3)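 Microdilution in Müller-Hinton broth. Compounds dissolved in DMSO at 64 µg/mL, then twofold dilutions from 64 down to 0.125 µg/ml. Inoculum 10^6 CFU/ml. Plates held 24 h at 37 °C. MIC taken as the lowest concentration giving no visible growth by eye.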

[11] = tested on: Staphylococcus aureus; test: Antibacterial activity against Staphylococcus aureus after 24 hrs by microdilution susceptibility method; type: functional; how it was run: as §3
[12] = tested on: Pseudomonas aeruginosa; test: Antibacterial activity against Pseudomonas aeruginosa after 24 hrs by microdilution susceptibility method; type: functional
[13] = tested on: Escherichia coli; test: Antibacterial activity against Escherichia coli after 24 hrs by microdilution susceptibility method
[14] = tested on: MCF7; test: Cytotoxicity against human MCF7 cells after 48 hrs by MTT assay; type: functional; conditions: MCF7, 48 h, read-out: LC50 (the source's name); how it was run: as §2
[15] = tested on: HCT-116; test: Cytotoxicity against human HCT116 cells after 48 hrs by MTT assay; type: functional; conditions: HCT-116, 48 h, read-out: LC50 (the source's name); how it was run: as §2

Cc1ccc(-n2c(S)nnc2-c2csc(N)n2)cc1
mortality at 50 µg/mL [1]: 10.5%
zone of inhibition at 200 µg/disc [2]: 8 mm
zone of inhibition at 200 µg/disc [3]: 8 mm
zone of inhibition at 200 µg/disc [4]: 8 mm
zone of inhibition at 200 µg/disc [5]: 8 mm
zone of inhibition at 200 µg/disc [6]: 8 mm
IC50 [7]: 24 µM

COc1ccc(-n2c(S)nnc2-c2csc(N(C(C)=O)C(C)=O)n2)cc1
mortality at 50 µg/mL [1]: 6%
CC50 [8]: 35.4 µM
zone of inhibition at 200 µg/disc [2]: 8 mm
zone of inhibition at 200 µg/disc [3]: 8 mm
zone of inhibition at 200 µg/disc [4]: 8 mm
zone of inhibition at 200 µg/disc [5]: 14 mm
zone of inhibition at 200 µg/disc [6]: 12 mm
IC50 [7]: 5 µM

CC(=O)N(C(C)=O)c1nc(-c2nnc(S)n2-c2ccc(Cl)cc2)cs1
CC50 [9]: 29.1 µM
MIC [10]: 4 µg/mL (≈ 10.2 µM)
MIC [11]: 4 µg/mL (≈ 10.2 µM)
zone of inhibition at 200 µg/disc [2]: 8 mm
zone of inhibition at 200 µg/disc [3]: 8 mm
zone of inhibition at 200 µg/disc [4]: 8 mm
zone of inhibition at 200 µg/disc [5]: 21 mm
zone of inhibition at 200 µg/disc [6]: 16 mm
IC50 [7]: 10 µM

Clc1ccccc1C(c1ccccc1)(c1ccccc1)n1ccnc1 [CLOTRIMAZOLE]
zone of inhibition at 200 µg/disc [3]: 21 mm

Nc1nc(-c2nnc(S)n2-c2ccc(Oc3ccccc3)cc2)cs1
mortality at 50 µg/mL [1]: 55.6%
MIC [12]: 1 µg/mL (≈ 2.72 µM)
MIC [13]: 0.5 µg/mL (≈ 1.36 µM)
MIC [10]: 0.5 µg/mL (≈ 1.36 µM)
MIC [11]: 0.5 µg/mL (≈ 1.36 µM)
zone of inhibition at 200 µg/disc [2]: 16 mm
zone of inhibition at 200 µg/disc [3]: 14 mm
zone of inhibition at 200 µg/disc [4]: 20 mm
zone of inhibition at 200 µg/disc [5]: 32 mm
zone of inhibition at 200 µg/disc [6]: 28 mm

O=C(O)c1cn(C2CC2)c2cc(N3CCNCC3)c(F)cc2c1=O [CIPROFLOXACIN]
MIC [12]: 1 µg/mL (≈ 3.02 µM)
MIC [10]: 0.5 µg/mL (≈ 1.51 µM)
MIC [11]: 0.5 µg/mL (≈ 1.51 µM)
zone of inhibition at 200 µg/disc [2]: 36 mm
zone of inhibition at 200 µg/disc [4]: 38 mm
zone of inhibition at 200 µg/disc [5]: 35 mm
zone of inhibition at 200 µg/disc [6]: 32 mm

O=C(C1CCCCC1)N1CC(=O)N2CCc3ccccc3C2C1 (centres undefined) [PRAZIQUANTEL]
mortality at 50 µg/mL [1]: 100%

CN(Cc1cnc2nc(N)nc(N)c2n1)c1ccc(C(=O)N[C@@H](CCC(=O)O)C(=O)O)cc1 [METHOTREXATE]
zone of inhibition at 200 µg/disc [2]: 8 mm
zone of inhibition at 200 µg/disc [3]: 8 mm
zone of inhibition at 200 µg/disc [4]: 8 mm
zone of inhibition at 200 µg/disc [5]: 8 mm
zone of inhibition at 200 µg/disc [6]: 8 mm

Nc1nc(-c2nnc(S)n2-c2ccc(Cl)cc2)cs1
mortality at 50 µg/mL [1]: 5%
zone of inhibition at 200 µg/disc [2]: 8 mm
zone of inhibition at 200 µg/disc [3]: 12 mm
zone of inhibition at 200 µg/disc [4]: 8 mm
zone of inhibition at 200 µg/disc [5]: 12 mm
zone of inhibition at 200 µg/disc [6]: 8 mm
IC50 [7]: 18 µM

COc1cccc2c1C(=O)c1c(O)c3c(c(O)c1C2=O)C[C@@](O)(C(=O)CO)C[C@@H]3O[C@H]1C[C@H](N)[C@H](O)[C@H](C)O1 [DOXORUBICIN]
CC50 [14]: 26.1 µM
CC50 [9]: 21.4 µM
CC50 [15]: 37.7 µM
CC50 [8]: 28.3 µM

CC(=O)N(C(C)=O)c1nc(-c2nnc(S)n2-c2ccccc2)cs1
CC50 [8]: 33.2 µM
zone of inhibition at 200 µg/disc [2]: 8 mm
zone of inhibition at 200 µg/disc [3]: 8 mm
zone of inhibition at 200 µg/disc [4]: 8 mm
zone of inhibition at 200 µg/disc [5]: 8 mm
zone of inhibition at 200 µg/disc [6]: 8 mm
IC50 [7]: 35 µM

COc1ccccc1-n1c(S)nnc1-c1csc(N)n1
MIC [13]: 8 µg/mL (≈ 26.2 µM)
MIC [10]: 4 µg/mL (≈ 13.1 µM)
zone of inhibition at 200 µg/disc [2]: 8 mm
zone of inhibition at 200 µg/disc [3]: 8 mm
zone of inhibition at 200 µg/disc [4]: 15 mm
zone of inhibition at 200 µg/disc [5]: 16 mm
zone of inhibition at 200 µg/disc [6]: 12 mm
IC50 [7]: 24 µM

COc1ccc(-n2c(S)nnc2-c2csc(N(C(C)=O)C(C)=O)n2)c(OC)c1
mortality at 50 µg/mL [1]: 0%
zone of inhibition at 200 µg/disc [2]: 8 mm
zone of inhibition at 200 µg/disc [3]: 8 mm
zone of inhibition at 200 µg/disc [4]: 8 mm
zone of inhibition at 200 µg/disc [5]: 8 mm
zone of inhibition at 200 µg/disc [6]: 8 mm
IC50 [7]: 8 µM

CC(=O)N(C(C)=O)c1nc(-c2nnc(S)n2-c2ccc(Oc3ccccc3)cc2)cs1
mortality at 50 µg/mL [1]: 100%
MIC [10]: 2 µg/mL (≈ 4.43 µM)
MIC [11]: 4 µg/mL (≈ 8.86 µM)
zone of inhibition at 200 µg/disc [2]: 8 mm
zone of inhibition at 200 µg/disc [3]: 8 mm
zone of inhibition at 200 µg/disc [4]: 8 mm
zone of inhibition at 200 µg/disc [5]: 20 mm
zone of inhibition at 200 µg/disc [6]: 18 mm
IC50 [7]: 15 µM

COc1ccc(-n2c(S)nnc2-c2csc(N)n2)cc1
zone of inhibition at 200 µg/disc [2]: 8 mm
zone of inhibition at 200 µg/disc [3]: 8 mm
zone of inhibition at 200 µg/disc [4]: 8 mm
zone of inhibition at 200 µg/disc [5]: 12 mm
zone of inhibition at 200 µg/disc [6]: 8 mm
IC50 [7]: 21 µM

COc1ccccc1-n1c(S)nnc1-c1csc(N(C(C)=O)C(C)=O)n1
MIC [13]: 0.8 µg/mL (≈ 2.05 µM)
MIC [10]: 4 µg/mL (≈ 10.3 µM)
zone of inhibition at 200 µg/disc [2]: 8 mm
zone of inhibition at 200 µg/disc [3]: 8 mm
zone of inhibition at 200 µg/disc [4]: 16 mm
zone of inhibition at 200 µg/disc [5]: 20 mm
zone of inhibition at 200 µg/disc [6]: 8 mm

Nc1nc(-c2nnc(S)n2-c2ccccc2)cs1
mortality at 50 µg/mL [1]: 16.6%
zone of inhibition at 200 µg/disc [2]: 8 mm
zone of inhibition at 200 µg/disc [3]: 8 mm
zone of inhibition at 200 µg/disc [4]: 8 mm
zone of inhibition at 200 µg/disc [5]: 8 mm
zone of inhibition at 200 µg/disc [6]: 8 mm

CC(=O)N(C(C)=O)c1nc(-c2nnc(S)n2-c2ccc(C)cc2)cs1
CC50 [14]: 23.8 µM
CC50 [9]: 18.9 µM
CC50 [8]: 25 µM
zone of inhibition at 200 µg/disc [2]: 8 mm
zone of inhibition at 200 µg/disc [3]: 8 mm
zone of inhibition at 200 µg/disc [4]: 8 mm
zone of inhibition at 200 µg/disc [5]: 8 mm
zone of inhibition at 200 µg/disc [6]: 8 mm

GENTAMICIN
MIC [12]: 1 µg/mL
MIC [10]: 2 µg/mL
MIC [11]: 2 µg/mL
inhibition zone (IZ) [2]: 19 mm
inhibition zone (IZ) [4]: 20.8 mm
inhibition zone (IZ) [5]: 25 mm
inhibition zone (IZ) [6]: 26.5 mm
